This note sets out measurements from ChEMBL document CHEMBL3352477 (ACS Med Chem Lett, 2015).

One assay relates to HT-1080. The assay can be described thus: Inhibition of human XBP1 splicing in human HT1080-CMV-XBP1-Luciferase cells assessed as luciferase signal by Promega Bright-Glo luciferase assay. In kind it is functional. A digest of the protocol:
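HT1080 cells carried an XBP1–luciferase fusion that is in frame and expressed only from the spliced XBP1 transcript. Thapsigargin induced the UPR and activated IRE1α to drive splicing. The luciferase signal was quantified as the measure of cellular XBP1 splicing.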

The target of assay [1] is Serine/threonine-protein kinase/endoribonuclease IRE1 (Homo sapiens, UniProt O75460). As to the kind of experiment: Inhibition of human IRE1alpha using 5'[6FAM]-GAGUCCGCAGCACUC-[BHQ1]3' substrate by biochemical fluorescence quenching assay. Summed up: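 RNase activity of autophosphorylated IRE1α, read as cleavage of an XBP1 stem-loop RNA substrate. This format picks up inhibitors acting at either the kinase or the RNase domain.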

Assay [2] addresses Mitogen-activated protein kinase 10 (Homo sapiens, UniProt P53779). The assay can be described thus: Inhibition of human wild type JNK3 using biotinylated ATF2 substrate assessed as phosphorylation at thr53 on ATF2 by fluorescent plate reader.
A short description of assay [3]: Inhibition of aurora (unknown origin) assessed as phosphorylation of histone H3. On the set-up: species or system Homo sapiens.

Serine/threonine-protein kinase/endoribonuclease IRE1, sequence (O75460 whole entry, the tested form may be a part): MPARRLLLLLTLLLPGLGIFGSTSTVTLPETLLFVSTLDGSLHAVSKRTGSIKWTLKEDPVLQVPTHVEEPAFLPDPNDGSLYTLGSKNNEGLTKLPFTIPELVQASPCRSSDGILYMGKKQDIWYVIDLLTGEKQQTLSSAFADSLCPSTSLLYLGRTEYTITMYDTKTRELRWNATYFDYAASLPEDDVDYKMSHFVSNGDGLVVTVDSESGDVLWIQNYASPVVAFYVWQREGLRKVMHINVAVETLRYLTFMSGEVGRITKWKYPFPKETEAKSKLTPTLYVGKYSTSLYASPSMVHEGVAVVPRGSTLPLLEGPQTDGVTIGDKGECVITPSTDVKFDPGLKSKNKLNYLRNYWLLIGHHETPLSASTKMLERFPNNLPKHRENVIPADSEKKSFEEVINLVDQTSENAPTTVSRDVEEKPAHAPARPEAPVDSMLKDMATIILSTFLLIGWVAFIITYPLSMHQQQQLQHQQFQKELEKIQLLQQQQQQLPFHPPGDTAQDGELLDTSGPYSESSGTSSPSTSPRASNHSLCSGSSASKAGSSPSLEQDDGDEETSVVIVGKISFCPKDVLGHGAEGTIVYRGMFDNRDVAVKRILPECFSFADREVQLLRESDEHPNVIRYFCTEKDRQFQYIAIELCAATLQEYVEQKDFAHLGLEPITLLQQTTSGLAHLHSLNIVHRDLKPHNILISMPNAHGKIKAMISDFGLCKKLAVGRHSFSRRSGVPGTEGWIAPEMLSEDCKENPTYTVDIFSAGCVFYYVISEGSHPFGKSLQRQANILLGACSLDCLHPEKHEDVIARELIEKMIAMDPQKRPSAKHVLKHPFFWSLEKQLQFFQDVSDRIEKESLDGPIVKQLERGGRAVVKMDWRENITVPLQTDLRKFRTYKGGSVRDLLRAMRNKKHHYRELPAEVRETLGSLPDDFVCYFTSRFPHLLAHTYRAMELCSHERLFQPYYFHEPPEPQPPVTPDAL
Mitogen-activated protein kinase 10, sequence (P53779 whole entry): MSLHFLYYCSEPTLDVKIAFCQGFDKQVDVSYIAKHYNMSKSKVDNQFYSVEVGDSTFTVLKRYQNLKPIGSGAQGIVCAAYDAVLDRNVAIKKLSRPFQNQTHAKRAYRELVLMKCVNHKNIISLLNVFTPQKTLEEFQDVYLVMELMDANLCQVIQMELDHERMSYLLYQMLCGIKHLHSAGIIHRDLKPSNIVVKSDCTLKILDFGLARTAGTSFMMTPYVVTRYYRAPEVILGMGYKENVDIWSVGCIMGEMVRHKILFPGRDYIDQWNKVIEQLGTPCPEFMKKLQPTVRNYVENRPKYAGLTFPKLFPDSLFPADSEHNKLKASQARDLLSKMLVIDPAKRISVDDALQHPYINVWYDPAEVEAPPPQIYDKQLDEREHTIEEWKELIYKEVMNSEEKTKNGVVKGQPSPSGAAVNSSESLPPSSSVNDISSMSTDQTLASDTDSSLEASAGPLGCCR

For `Cc1cc(NS(=O)(=O)c2ccccc2Cl)c2ccccc2c1Oc1ncccc1-c1ccnc(N[C@H]2CC[C@H](N)CC2)n1`, the IC50 was determined as 42 nM with HT-1080, 14 nM in assay [1] and 1600 nM in assay [2].
On to `CN1CCCC(Nc2nccc(-c3cccnc3Oc3ccc(Nc4nc5ccccc5[nH]4)c4ccccc34)n2)C1` (centres undefined), for which the half-inhibitory concentration (IC50) with HT-1080 amounted to 310 nM; in assay [1], 29 nM; in assay [2], 5.5 nM.
For `c1cnc(Oc2ccc(Nc3nc4ccccc4[nH]3)c3ccccc23)c(-c2ccnc(N[C@H]3CCCNC3)n2)c1`, the IC50 in the assay with HT-1080 amounted to 31 nM; in assay [1], 9.7 nM; in assay [2], 31 nM.
Take `Cc1cc(Nc2nc3ccccc3[nH]2)c2ccccc2c1Oc1ncccc1-c1ccnc(N[C@H]2CCCNC2)n1`: the IC50 in the assay on HT-1080 amounted to 13 nM; in assay [1] it was 5.1 nM; in assay [2], 20 nM.
For `Cc1ccc2c(NS(=O)(=O)c3ccccc3Cl)cccc2c1Oc1ncccc1-c1ccnc(N[C@H]2CCCNC2)n1` the same measures were 99 nM, 13 nM and 2500 nM.
Take `Cc1cc(NS(=O)(=O)c2ccccc2)c2ccccc2c1Oc1ncccc1-c1ccnc(N[C@H]2CC[C@H](N)CC2)n1`: the values for the IC50 (in the assay on HT-1080; in assay [1]; in assay [2]) were 590 nM, 45 nM and 2200 nM, respectively.
For the compound `N[C@H]1CC[C@H](Nc2nccc(-c3cccnc3Oc3ccc(Nc4nc5ccccc5[nH]4)c4ccccc34)n2)CC1`, the IC50 with HT-1080 is 33 nM; in assay [1], 11 nM; in assay [2], 1.9 nM.
Take `N[C@H]1CC[C@@H](Nc2nccc(-c3cccnc3Oc3ccc(Nc4nc5ccccc5[nH]4)c4ccccc34)n2)CC1`: the IC50 in the assay with HT-1080 was determined as 340 nM; in assay [1] it was 43 nM; in assay [2], 7.5 nM.
As for `c1cnc(Oc2ccc(Nc3nc4ccccc4[nH]3)c3ccccc23)c(-c2ccnc(N[C@@H]3CCCNC3)n2)c1`, the IC50 amounted to 570 nM with HT-1080, 51 nM in assay [1] and 14 nM in assay [2].
Take `Cc1ccc2c(NS(=O)(=O)c3ccccc3Cl)cccc2c1Oc1ncccc1-c1ccnc(N[C@H]2CC[C@H](N)CC2)n1`: the IC50 with HT-1080 turned out to be 120 nM; in assay [1], 22 nM; in assay [2], 540 nM.
On to `Cc1cc(Nc2nc3ccccc3[nH]2)c2ccccc2c1Oc1ncccc1-c1ccnc(NCCN(C)C)n1`, for which the concentration for half-maximal inhibition (IC50) in assay [3] was over 50 µM; with HT-1080 it was 200 nM; in assay [1], 14 nM; in assay [2], 710 nM.
Regarding `N[C@H]1CC[C@H](Nc2nccc(-c3cccnc3Oc3ccc(NS(=O)(=O)c4ccccc4Cl)c4ccccc34)n2)CC1`, the IC50 stood at 580 nM in the assay on HT-1080, 31 nM in assay [1] and 400 nM in assay [2].
For `Cc1cc(NS(=O)(=O)c2ccccc2C#N)c2ccccc2c1Oc1ncccc1-c1ccnc(N[C@H]2CC[C@H](N)CC2)n1` the same measures were 62 nM, 12 nM and 400 nM.
As for `OCCNc1nccc(-c2cccnc2Oc2ccc(Nc3nc4ccccc4[nH]3)c3ccccc23)n1`, the IC50 was found to be 870 nM with HT-1080, 170 nM in assay [1] and 12 nM in assay [2].
With `CC(C)CCNc1nccc(-c2cccnc2Oc2ccc(Nc3nc4ccccc4[nH]3)c3ccccc23)n1`, the IC50 in the assay on HT-1080 is 15000 nM; in assay [1] it was over 99000 nM; in assay [2] it was 32 nM.
As for `Cc1cc(Nc2nc3ccccc3o2)c2ccccc2c1Oc1ncccc1-c1ccnc(N[C@H]2CC[C@H](N)CC2)n1`, the values for the 50% inhibitory concentration (IC50) (in the assay on HT-1080; in assay [1]; in assay [2]) were 51 nM, 14 nM and 7 nM, respectively.
As to `Cc1cc(Nc2nc3ccccc3[nH]2)c2ccccc2c1Oc1ncccc1-c1ccnc(N[C@H]2CC[C@H](N)CC2)n1`, the IC50 in the assay on HT-1080 stood at 33 nM; in assay [1] it was 6.4 nM; in assay [2], 1.9 nM.
For `CN(C)CCNc1nccc(-c2cccnc2Oc2ccc(Nc3nc4ccccc4[nH]3)c3ccccc23)n1`, the IC50 in assay [3] was 16 µM; in the assay with HT-1080 it was 270 nM; in assay [1], 71 nM; in assay [2], 350 nM.
On to `COc1ccccc1S(=O)(=O)Nc1cc(C)c(Oc2ncccc2-c2ccnc(N[C@H]3CC[C@H](N)CC3)n2)c2ccccc12`, for which the IC50 amounted to 440 nM in the assay with HT-1080, 54 nM in assay [1] and 1200 nM in assay [2].

By IC50 is commonly meant the concentration needed to halve the response being measured.
